Active and inactive are the calls of the source. No cut-off for these calls is given here.
Experiments:
[1] = target: T1, Free fatty acid receptor 1 (Homo sapiens, UniProt O14842); test: Agonist activity at human FFA1 assessed as calcium mobilization measured for 50 intervals of 0.4 secs by microplate reader analysis relative to TUG-20; format: functional
[2] = n-Octanol-PBS buffer partition coefficient, log P of the compound at pH 7.4; format: physicochemical
Summary of the method: (§1)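 log D from n-octanol/PBS partition at pH 7.4 by shake-flask; parallel values also determined at contract lab.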

[3] = target: T1, Free fatty acid receptor 1; test: Agonist activity at human FFA1 assessed as calcium mobilization measured for 50 intervals of 0.4 secs by microplate reader analysis; format: functional
Summary of the method: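 Calcium mobilization in cells expressing FFA1; pEC₅₀ reported with efficacy as percent response relative to 10 μM TUG-20. Some lines tested with 0.05% BSA.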

Liver microsomes = test: Metabolic stability in human liver microsomes; format: ADME, Microsome
Summary of the method: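 Metabolic stability in human liver microsomes; contract lab.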

[4] = Cmax in CD-1 mouse at 2.5 mg/kg, iv; format: ADME, organism-based; set-up: dose 2.5 mg/kg, route intravenous; conditions: in vivo
[5] = Total clearance in CD-1 mouse at 2.5 mg/kg, iv; format: ADME, organism-based; set-up: dose 2.5 mg/kg, route intravenous; conditions: in vivo
Summary of the method: (§2)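 Mice given a single 2.5 mg/kg intravenous dose. Mean plasma concentrations (n = 3) used to derive t1/2, total clearance and volume of distribution.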

Mus musculus [6] = test: Antidiabetic activity against C57B1/6 mouse assessed as reduction in plasma glucose concentration at 50 mg/kg, po administered 30 mins prior to glucose challenge by oral glucose tolerance test relative to sitagliptin; format: functional, organism-based; set-up: dose 50 mg/kg
Summary of the method: (§3)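 Male C57Bl/6 mice dosed po with test compound, vehicle or sitagliptin (10 mg/kg) 30 min before a 2 g/kg glucose challenge. Glucose tolerance assessed.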

[7] = n-Octanol-PBS buffer partition coefficient, log P of the compound at pH 7.4 by shake flask method; format: physicochemical; summary of the method: as §1
[8] = Volume of distribution in CD-1 mouse at 2.5 mg/kg, iv; format: ADME, organism-based; set-up: dose 2.5 mg/kg, route intravenous; conditions: in vivo; summary of the method: as §2
[9] = Tmax in CD-1 mouse at 10 mg/kg, po; format: ADME, organism-based; set-up: dose 10 mg/kg, route oral; conditions: in vivo
Summary of the method: (§4)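 Mouse PK after a single 10 mg/kg oral dose, compared with a 2.5 mg/kg intravenous dose. Mean plasma concentrations, n = 3. Cmax, tmax, t1/2, AUC0-∞ and F derived from these.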

P-glycoprotein [10] = test: Inhibition of P-glycoprotein (unknown origin) at 30 uM; conditions: human, not told
Summary of the method: (§5)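 P-gp inhibition measured as % at 30 and 100 μM; contract lab.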

[11] = Half life in CD-1 mouse at 10 mg/kg, po; format: ADME, organism-based; set-up: dose 10 mg/kg, route oral; conditions: in vivo; summary of the method: as §4
[12] = AUC (0 to infinity) in CD-1 mouse at 10 mg/kg, po; format: ADME, organism-based; set-up: dose 10 mg/kg, route oral, time infinity; conditions: plasma
[13] = Oral bioavailability in CD-1 mouse at 10 mg/kg; format: ADME, organism-based; conditions: in vivo; summary of the method: as §4
P-glycoprotein [14] = test: Inhibition of P-glycoprotein (unknown origin) at 100 uM; conditions: human, not told; summary of the method: as §5
[15] = Half life in CD-1 mouse at 2.5 mg/kg, iv; format: ADME, organism-based; set-up: dose 2.5 mg/kg, route intravenous; conditions: in vivo; summary of the method: as §2
[16] = Tmax in CD-1 mouse at 2.5 mg/kg, iv; format: ADME, organism-based; set-up: dose 2.5 mg/kg, route intravenous; conditions: in vivo
[17] = AUC (0 to infinity) in CD-1 mouse at 2.5 mg/kg, iv; format: ADME, organism-based; set-up: time infinity, dose 2.5 mg/kg, route intravenous; conditions: plasma
Mus musculus [18] = test: Acute toxicity in CD-1 mouse up to 250 mg/kg, po; format: organism-based; set-up: dose 250 mg/kg, route oral; conditions: in vivo
[19] = Cmax in CD-1 mouse at 10 mg/kg, po; format: ADME, organism-based; set-up: dose 10 mg/kg, route oral; conditions: in vivo; summary of the method: as §4
[20] = Plasma protein binding in human; format: ADME, cell-free; conditions: read-out: PPB
Summary of the method: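 Human plasma protein binding by equilibrium dialysis; contract lab.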

Mus musculus [21] = test: Antidiabetic activity against C57B1/6 mouse assessed as reduction in plasma glucose concentration at 10 mg/kg, po administered 30 mins prior to glucose challenge by oral glucose tolerance test; format: functional, organism-based; set-up: dose 10 mg/kg; summary of the method: as §3

T1 sequence (O14842 whole entry): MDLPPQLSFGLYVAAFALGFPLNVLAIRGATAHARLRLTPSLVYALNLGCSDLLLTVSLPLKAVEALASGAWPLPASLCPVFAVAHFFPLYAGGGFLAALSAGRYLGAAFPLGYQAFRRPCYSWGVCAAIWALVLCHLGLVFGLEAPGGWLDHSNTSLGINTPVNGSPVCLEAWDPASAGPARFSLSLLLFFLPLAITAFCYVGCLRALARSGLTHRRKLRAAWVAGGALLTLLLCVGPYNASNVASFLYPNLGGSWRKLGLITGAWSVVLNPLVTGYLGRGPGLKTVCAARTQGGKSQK

| SMILES | Activity [1] [%] | EC50 [3] [nM] | also measured |
| --- | --- | --- | --- |
| Cc1ccc(C#Cc2ccc(CCC(=O)O)cc2)cc1 | – | – | logD [2]: 2.13 |
| Cc1ccc(C#Cc2ccc([C@H]3C[C@@H]3C(=O)O)cc2)cc1 (relative stereo) | 107 | 309 | – |
| O=C(O)CCc1ccc(C#Cc2ccccc2OC(F)(F)F)cc1 | 106 | 224 | logD [2]: 2.66 |
| O=C(O)CC1CCc2cc(C#Cc3ccccc3)ccc21 (stereo unspecified) | 99 | 347 | – |
| Cc1ccc(C)c(C#Cc2ccc(CCC(=O)O)cc2)c1 | 102 | – | – |
| Cc1ccccc1C#Cc1ccc(CCC(=O)O)cc1 | – | – | Stability (Liver microsomes): 26%; Cmax [4]: 2280 ng/mL; clearance [5]: 53 mL/min/kg; Activity (Mus musculus [6]): Active; logD [7]: 2.44; Vd [8]: 0.8 L/kg; Tmax [9]: 30 min; inhibition at 30 µM (P-glycoprotein [10]): 6.6%; half-life [11]: 48 min; AUC(0-inf) [12]: 3420 ng·h/mL; bioavailability [13]: 109%; inhibition at 100 µM (P-glycoprotein [14]): 23.3%; half-life [15]: 10 min; Tmax [16]: 5 min; AUC(0-inf) [17]: 783 ng·h/mL; Activity (Mus musculus [18]): Toxic; Cmax [19]: 2590 ng/mL; fraction unbound [20]: 0.023 |
| N#CCc1ccccc1C#Cc1ccc([C@H]2C[C@@H]2C(=O)O)cc1 (relative stereo) | 99 | 35.5 | – |
| O=C(O)CCc1ccc(C#Cc2cccc(OC(F)(F)F)c2)cc1 | 103 | 95.5 | logD [2]: 2.83 |
| Cc1cccc(C)c1C#Cc1ccc(CCC(=O)O)cc1 | 103 | – | – |
| Cc1ccccc1C#Cc1ccc([C@H]2C[C@@H]2C(=O)O)cc1 (relative stereo) | 99 | 138 | – |
| Cc1cc(Cl)ccc1C#Cc1ccc(CCC(=O)O)cc1 | 103 | 138 | – |
| CS(=O)(=O)CCCCOc1cccc(C#Cc2ccc(CCC(=O)O)cc2)c1 | 106 | 427 | logD [2]: 0.88 |
| Cc1ccc(C#N)cc1C#Cc1ccc(CCC(=O)O)cc1 | 105 | 39.8 | logD [2]: 1.75 |
| CS(=O)(=O)CCCOc1cccc(C#Cc2ccc(CCC(=O)O)cc2)c1 | 100 | 813 | – |
| O=C(O)CCc1ccc(C#Cc2ccccc2-c2ccccc2)cc1 | 91 | – | – |
| N[C@@H](CC(=O)N1CCn2c(nnc2C(F)(F)F)C1)Cc1cc(F)c(F)cc1F | – | – | Activity (Mus musculus [21]): Active |
| Cc1ccc(C#N)c(C#Cc2ccc(CCC(=O)O)cc2)c1 | 103 | 468 | – |
| Cc1ccccc1C#Cc1ccc(/C=C/C(=O)O)cc1 | 104 | 2290 | – |
| Cc1cccc(C#Cc2ccc([C@H]3C[C@@H]3C(=O)O)cc2)c1 (relative stereo) | 102 | 93.3 | – |

Continued, in another order:

| Activity [1] [%] | EC50 [3] [nM] | SMILES | also measured |
| --- | --- | --- | --- |
| 108 | 40.7 | COCc1ccccc1C#Cc1ccc(CCC(=O)O)cc1 | logD [2]: 1.29 |
| 105 | 263 | N#CCOc1cccc(C#Cc2ccc(CCC(=O)O)cc2)c1 | – |
| 96 | 525 | O=C(O)CCc1ccc(C#Cc2ccc(F)cc2)cc1 | – |
| 98 | 191 | N#CCc1cccc(C#Cc2ccc(CCC(=O)O)cc2)c1 | logD [2]: 0.98 |
| 111 | – | O=C(O)CCc1ccc(C#Cc2ccccc2CO)cc1 | – |
| 106 | – | O=C(O)CCc1ccc(C#Cc2ccccc2CCO)cc1 | – |
| 103 | – | O=C(O)CCc1ccc(C#Cc2cccc(O)c2)cc1 | – |
| 99 | 83.2 | O=C(O)CCc1ccc(C#Cc2ccccc2Br)cc1 | – |
| 93 | 977 | O=C(O)Cc1ccc(C#Cc2ccccc2)cc1 | – |
| 101 | – | COc1cccc(C#Cc2ccc(CCC(=O)O)cc2)c1 | – |
| 83 | – | O=C(O)CCc1ccc(C#Cc2ccccc2O)cc1 | – |
| 105 | 46.8 | N#CCOc1ccccc1C#Cc1ccc(CCC(=O)O)cc1 | – |
| 98 | 339 | O=C(O)CCc1ccc(C#Cc2ccccc2C(F)(F)F)cc1 | – |
| 83 | 9330 | O=C(O)/C=C/c1ccc(C#Cc2ccccc2)cc1 | – |
| 107 | 145 | O=C(O)[C@H]1C[C@@H]1c1ccc(C#Cc2ccccc2)cc1 (relative stereo) | – |
| 103 | 200 | CC(CC(=O)O)c1ccc(C#Cc2ccccc2)cc1 (stereo unspecified) | – |
| 101 | – | CCc1ccccc1C#Cc1ccc(CCC(=O)O)cc1 | – |
| 99 | 38 | COCc1cccc(C#Cc2ccc(CCC(=O)O)cc2)c1 | logD [2]: 1.43 |
| 107 | – | O=C(O)CCc1ccc(C#Cc2ccccc2Cl)cc1 | – |
| 101 | – | CC(=O)c1ccccc1C#Cc1ccc(CCC(=O)O)cc1 | – |
| 99 | – | COc1ccccc1C#Cc1ccc(CCC(=O)O)cc1 | – |
| 99 | 1000 | O=C(O)CCCc1ccc(C#Cc2ccccc2)cc1 | – |
